Test results taken from ChEMBL document CHEMBL2010794, “Discovery of nor-seco himbacine analogs as thrombin receptor antagonists” (Bioorg Med Chem Lett, 2012).
Calls of active or inactive are those of the source. No cut-off for these calls is given here.

Tests used:
[1] = target: T1, Proteinase-activated receptor 1 (Homo sapiens, UniProt P25116); test: Displacement of [3H]haTRAP from human PAR1 after 1 hr by TopCount scintillation counting; details: read-out: IC50
T1 sequence (P25116 whole entry): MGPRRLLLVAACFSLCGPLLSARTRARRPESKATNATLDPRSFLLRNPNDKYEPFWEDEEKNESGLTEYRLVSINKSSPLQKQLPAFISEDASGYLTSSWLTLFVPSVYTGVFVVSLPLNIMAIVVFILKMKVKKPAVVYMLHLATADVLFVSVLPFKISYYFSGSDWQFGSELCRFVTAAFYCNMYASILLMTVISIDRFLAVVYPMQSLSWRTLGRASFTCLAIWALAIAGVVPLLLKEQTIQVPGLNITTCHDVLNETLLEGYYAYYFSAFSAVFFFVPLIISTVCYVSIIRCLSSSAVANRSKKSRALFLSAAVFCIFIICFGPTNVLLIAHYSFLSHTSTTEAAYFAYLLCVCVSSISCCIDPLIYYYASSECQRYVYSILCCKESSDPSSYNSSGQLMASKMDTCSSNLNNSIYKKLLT
Outline: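 PAR-1 receptors isolated from human platelets; competition binding against [³H]haTRAP radioligand; values expressed as IC₅₀ (nM).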

[2] = AUC (0 to 6 hrs) in rat at 10 mg/kg, po; type: ADME, organism-based; set-up: time < 6 hr, dose 10 mg/kg, route oral; details: plasma
Outline: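 Rats given a single 10 mg/kg oral dose in 0.4% methylcellulose; plasma levels followed up to 6 h; AUC from 0 to 6 h reported in ng h/mL.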

[3] = system: Cynomolgus monkey; test: Ex-vivo inhibition of PAR1 in cynomolgus monkey assessed as inhibition of haTRAP-induced platelet aggregation at 3 mg/kg, po at 24 hrs by aggregometry; type: functional; details: Macaca fascicularis
Outline: (§1)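 Cynomolgus monkeys dosed orally in 20% PEG-HPBCD (hydrochloride salt for the 7a-hydroxy series); blood sampled at various times up to 24 h; haTRAP added to whole blood at 1 µM to trigger aggregation, measured by aggregometer; result given as % reduction in haTRAP-induced aggregation at the stated dose and time.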

[4] = AUC (0 to 24 hrs) in cynomolgus monkey plasma at 3 mg/kg, po; type: ADME, organism-based, Macaca fascicularis; set-up: time < 24 hr, dose 3 mg/kg, route oral
[5] = Oral bioavailability in cynomolgus monkey at 1 mg/kg; type: ADME, organism-based, Macaca fascicularis; details: in vivo
Outline: (§2)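 Full cynomolgus PK study: 1 mg/kg oral in 0.4% methylcellulose and 1 mg/kg intravenous in 20% HPBCD; AUC, oral Cmax, Tmax, half-life, Vd(ss) and clearance derived from plasma concentrations.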

[6] = Cmax in cynomolgus monkey at 1 mg/kg, po; type: ADME, organism-based, Macaca fascicularis; set-up: dose 1 mg/kg, route oral; details: in vivo; outline: as §2
[7] = system: Cynomolgus monkey; test: Ex-vivo inhibition of PAR1 in cynomolgus monkey assessed as inhibition of haTRAP-induced platelet aggregation at 1 mg/kg, po at 24 hrs by aggregometry; type: functional; details: Macaca fascicularis; outline: as §1
[8] = Half life in cynomolgus monkey at 1 mg/kg, po and 1 mg/kg, iv; type: ADME, organism-based, Macaca fascicularis; details: in vivo; outline: as §2
[9] = AUC (0 to 24 hrs) in cynomolgus monkey at 1 mg/kg, po and 1 mg/kg, iv; type: ADME, organism-based, Macaca fascicularis; details: plasma; outline: as §2
[10] = Volume of distribution at steady state in cynomolgus monkey at 1 mg/kg, po and 1 mg/kg, iv; type: ADME, organism-based, Macaca fascicularis; details: in vivo, read-out: Vdss; outline: as §2
[11] = AUC (0 to 24 hrs) in cynomolgus monkey plasma at 1 mg/kg, po; type: ADME, organism-based, Macaca fascicularis; set-up: time < 24 hr, dose 1 mg/kg, route oral
[12] = Clearance in cynomolgus monkey at 1 mg/kg, po and 1 mg/kg, iv; type: ADME, organism-based, Macaca fascicularis; details: in vivo; outline: as §2
[13] = Tmax in cynomolgus monkey at 1 mg/kg, po and 1 mg/kg, iv; type: ADME, organism-based, Macaca fascicularis; details: in vivo; outline: as §2
[14] = system: Cynomolgus monkey; test: Ex-vivo inhibition of PAR1 in cynomolgus monkey assessed as inhibition of haTRAP-induced platelet aggregation at 3 mg/kg, po at 6 hrs by aggregometry; type: functional; details: Macaca fascicularis; outline: as §1
[15] = system: Cynomolgus monkey; test: Ex-vivo inhibition of PAR1 in cynomolgus monkey assessed as inhibition of haTRAP-induced platelet aggregation at 0.3 mg/kg, po by aggregometry; type: functional, organism-based; set-up: dose 0.3 mg/kg; details: Macaca fascicularis; outline: as §1

Row | SMILES | IC50 [1] | AUC(0-t) at 6 h [2] | further results
1 | CC[C@H]1[C@H](/C=C/c2ccc(-c3ccccc3F)cn2)[C@@H]2[C@@H](C)OC(=O)[C@@H]2C[C@@H]1C | 22 nM | 852 ng·h/mL | inhibition in vivo at 3 mg/kg [3]: 45%
2 | CC[C@H]1[C@H](/C=C/c2ccc(-c3cc(Cl)ccc3Cl)cn2)[C@@H]2[C@@H](C)OC(=O)[C@@H]2C[C@@H]1C | 513 nM | – | –
3 | CC[C@H]1[C@H](/C=C/c2ccc(-c3ccoc3)cn2)[C@@H]2[C@@H](C)OC(=O)[C@]2(O)C[C@@H]1C.Cl | – | – | AUC(0-t) at 24 h [4]: 4110 ng·h/mL; inhibition in vivo at 3 mg/kg [3]: 35%
4 | CC[C@H]1[C@H](/C=C/c2ccc(-c3ccccc3)cn2)[C@@H]2[C@@H](C)OC(=O)[C@@H]2C[C@@H]1C | 8.8 nM | 672 ng·h/mL | –
5 | CC[C@H]1[C@H](/C=C/c2ccc(-c3ccc(OC)cc3)cn2)[C@@H]2[C@@H](C)OC(=O)[C@]2(O)C[C@@H]1C | 451 nM | – | –
6 | CC[C@H]1[C@H](/C=C/c2ccc(-c3ccccc3)cn2)[C@@H]2[C@@H](C)OC(=O)[C@]2(O)C[C@@H]1C.Cl | – | – | bioavailability [5]: 78%; Cmax [6]: 397 ng/mL; inhibition in vivo at 1 mg/kg [7]: 65%; half-life [8]: 642 min; AUC(0-t) [9]: 3980 ng·h/mL; Vd [10]: 1.5 L/kg; AUC(0-t) at 24 h [11]: 3820 ng·h/mL; clearance [12]: 3.3 mL/min/kg; Tmax [13]: 1 h
7 | CC[C@H]1[C@H](/C=C/c2ccc(-c3cccc(C)c3)cn2)[C@@H]2[C@@H](C)OC(=O)[C@]2(O)C[C@@H]1C.Cl | – | – | AUC(0-t) at 24 h [4]: 2770 ng·h/mL; inhibition in vivo at 3 mg/kg [14]: 100%
8 | CC[C@H]1[C@H](/C=C/c2ccc(-c3ccccc3)cn2)[C@@H]2[C@@H](C)OC(=O)[C@]2(O)C[C@@H]1C [listing 1 of 2 here] | 6.4 nM | 3300 ng·h/mL | –
9 | CC[C@H]1[C@H](CCc2ccc(-c3cccc(C(F)(F)F)c3)cn2)[C@@H]2[C@@H](C)OC(=O)[C@@H]2C[C@@H]1C | 225 nM | – | –
10 | CC[C@H]1[C@H](/C=C/c2ccc(-c3ccccc3C)cn2)[C@@H]2[C@@H](C)OC(=O)[C@]2(O)C[C@@H]1C.Cl | – | – | AUC(0-t) at 24 h [4]: 2720 ng·h/mL; inhibition in vivo at 3 mg/kg [14]: 55%
11 | CC[C@H]1[C@H](/C=C/c2ccc(-c3cccc(C)c3)cn2)[C@@H]2[C@@H](C)OC(=O)[C@]2(O)C[C@@H]1C | 35 nM | 203 ng·h/mL | –
12 | CC[C@H]1[C@H](/C=C/c2ccc(-c3ccccc3Cl)cn2)[C@@H]2[C@@H](C)OC(=O)[C@@H]2C[C@@H]1C | 25 nM | – | –
13 | CC[C@H]1[C@H](/C=C/c2ccc(-c3ccccc3)cn2)[C@@H]2[C@@H](C)OC(=O)[C@]2(O)C[C@@H]1C [listing 2 of 2 here] | – | – | inhibition [15]: Active; inhibition [3]: Active

More lines, main results first:

Row | IC50 [1] | AUC(0-t) at 6 h [2] | SMILES | further results
14 | 28 nM | – | CC[C@H]1[C@H](/C=C/c2ccc(-c3cccc(Cl)c3)cn2)[C@@H]2[C@@H](C)OC(=O)[C@@H]2C[C@@H]1C | –
15 | 18 nM | 2440 ng·h/mL | CC[C@H]1[C@H](/C=C/c2ccc(-c3cccc(OC)c3)cn2)[C@@H]2[C@@H](C)OC(=O)[C@]2(O)C[C@@H]1C | –
16 | 64 nM | 486 ng·h/mL | CC[C@H]1[C@H](/C=C/c2ccc(N3CCCC3)cn2)[C@@H]2[C@@H](C)OC(=O)[C@]2(O)C[C@@H]1C | –
17 | 49 nM | 1900 ng·h/mL | CC[C@H]1[C@H](/C=C/c2ccc(-c3cccnc3)cn2)[C@@H]2[C@@H](C)OC(=O)[C@]2(O)C[C@@H]1C | –
18 | 8.6 nM | 148 ng·h/mL | CC[C@H]1[C@H](/C=C/c2ccc(-c3ccoc3)cn2)[C@@H]2[C@@H](C)OC(=O)[C@]2(O)C[C@@H]1C | –
